Ki and Displacement data for 21 compounds are collected here from ChEMBL document CHEMBL1135743 (J Med Chem, 2002).

For assay [1], the target named is T1, Adenosine receptor A3 (Homo sapiens, UniProt P0DMS8).
T1 sequence (P0DMS8 whole entry): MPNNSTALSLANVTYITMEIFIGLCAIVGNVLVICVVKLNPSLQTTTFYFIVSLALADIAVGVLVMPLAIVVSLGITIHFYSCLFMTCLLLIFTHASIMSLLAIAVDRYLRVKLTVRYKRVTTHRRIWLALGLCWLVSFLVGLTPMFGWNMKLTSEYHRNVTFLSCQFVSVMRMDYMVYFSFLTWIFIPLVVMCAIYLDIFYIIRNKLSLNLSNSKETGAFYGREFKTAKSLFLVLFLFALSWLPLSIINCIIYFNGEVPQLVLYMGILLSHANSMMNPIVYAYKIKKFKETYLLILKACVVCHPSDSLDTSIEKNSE
Kind of assay: Ability to displace [125I]- AB-MECA from HEK 293 cell membrane expressing the human Adenosine A3 receptor. The format is cell membranes, HEK293.

The target in assay [2] is T2, Adenosine receptor A1 (Homo sapiens, UniProt P30542).
T2 sequence (P30542 whole entry): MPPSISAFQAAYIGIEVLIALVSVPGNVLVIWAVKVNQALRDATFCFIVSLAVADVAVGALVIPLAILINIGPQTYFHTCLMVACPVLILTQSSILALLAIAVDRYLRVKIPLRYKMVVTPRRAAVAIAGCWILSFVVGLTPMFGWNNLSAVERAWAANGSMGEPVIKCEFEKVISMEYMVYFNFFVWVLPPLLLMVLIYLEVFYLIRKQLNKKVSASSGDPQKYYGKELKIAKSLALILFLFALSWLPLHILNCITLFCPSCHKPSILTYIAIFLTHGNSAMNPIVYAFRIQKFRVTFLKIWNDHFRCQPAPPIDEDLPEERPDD
Kind of assay: Displacement of [3H]DPCPX from CHO cell membrane expressing human Adenosine A1 receptor. The class given is cell membranes. (In general: In a radioligand displacement assay an active substance lowers the binding of a labelled ligand.)

Assay [3] deals with T3, Adenosine receptor A2a (Homo sapiens, UniProt P29274). Kind of assay: Displacement of [3H]ZM-241,385 from CHO cell membrane expressing human Adenosine A2A receptor. The class given is cell membranes. An outline of the steps: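 Membranes from CHO cells expressing human A2A, with adenosine deaminase 2 IU/mL added. Incubation used 2.0 nM (final) [3H]ZM241385 in 50 mM Tris/HCl pH 7.4 for 2 h at 25 °C. Nonspecific binding was set with 100 µM CPA. GF/B filtration, four ice-cold washes, scintillation counting. Ligands were dissolved in DMSO stocks.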

Assay [4] concerns the target T4, Adenosine receptor A1 (Homo sapiens) (UniProt P30542).
T4 sequence (whole entry): T2 sequence (P30542 whole entry)
Briefly: Ability to displace [3H]- DPCPX from CHO cell membrane expressing the human Adenosine A1 receptor at a concentration of 10 uM. The format is cell membranes.

The target in assay [5] is T3, Adenosine receptor A2a. Kind of assay: Ability to displace [3H]- ZM-241385 from CHO cell membrane expressing the human Adenosine A2A receptor at a concentration of 10 uM. The class given is cell membranes.
The target of assay [6] is T3, Adenosine receptor A2a. Kind of assay: Displace [3H]ZM-241385 from CHO cell membrane expressing human Adenosine A2A receptor at 10 uM. The format is cell membranes.
The target of assay [7] is T4, Adenosine receptor A1 (Homo sapiens). Kind of assay: Displacement of [3H]DPCPX from CHO cell membrane expressing human Adenosine A1 receptor at 10 uM. The format is cell membranes.
The target is the same in assay [8]. Briefly: Displacement of [3H]- DPCPX from CHO cell membrane expressing human Adenosine A1 receptor. The format is cell membranes. Put shortly: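 Membranes from CHO cells stably expressing human A1, resuspended in 50 mM Tris/HCl pH 7.4 with adenosine deaminase 2 IU/mL. Incubated with 1.6 nM (final) [3H]DPCPX in 50 mM Tris/HCl pH 7.4 for 1 h at 25 °C. Nonspecific binding was set with 10 µM CPA. Filtration over GF/B, three ice-cold washes, then liquid scintillation counting. Ligand stocks were in DMSO.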

For assay [9], the target named is T5, Adenosine receptor A3 (Homo sapiens) (UniProt P0DMS8).
T5 sequence (whole entry): T1 sequence (P0DMS8 whole entry)
Kind of assay: Displacement of [125I]AB-MECA from HEK293 cell membrane expressing human Adenosine A3 receptor at 10 uM. The class given is cell membranes.

T3 sequence (P29274 whole entry): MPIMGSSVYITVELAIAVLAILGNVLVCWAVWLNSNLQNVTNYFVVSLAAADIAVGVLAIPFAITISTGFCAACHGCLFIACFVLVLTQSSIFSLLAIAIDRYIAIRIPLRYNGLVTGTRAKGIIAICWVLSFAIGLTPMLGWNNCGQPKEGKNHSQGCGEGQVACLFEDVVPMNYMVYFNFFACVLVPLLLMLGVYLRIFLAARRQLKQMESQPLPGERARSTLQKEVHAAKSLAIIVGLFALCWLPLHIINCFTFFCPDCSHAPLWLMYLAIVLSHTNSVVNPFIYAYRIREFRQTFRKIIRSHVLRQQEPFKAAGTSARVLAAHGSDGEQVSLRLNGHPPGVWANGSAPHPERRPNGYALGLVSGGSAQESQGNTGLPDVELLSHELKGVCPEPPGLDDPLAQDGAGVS

The Ki is the equilibrium dissociation constant of an inhibitor or competing ligand from its target. A higher Ki goes with weaker binding. `CCCn1c(=O)c2c(nc3cc(C(C)(C)C)ccn32)n(Cc2ccccc2)c1=O`: the Ki was 950 nM in assay [1], 1460 nM in [2] and 385 nM in [3].

`CCCn1c(=O)c2c(nc3ccccn32)n(Cc2cccc(C)c2)c1=O` displayed a Ki in assay [1] of 68 nM. Besides, the Displacement in assay [4] was 44%; in [5], 35%.

In the case of `CC(C)(C)c1ccn2c(c1)nc1c2c(=O)[nH]c(=O)n1Cc1ccccc1`, in assay [1], affinity was put at a Ki of 555 nM. Besides, the Displacement in [4] turned out to be 53%; in [5], 23%.

Consider `O=c1c2c(nc3ccccn32)n(Cc2ccccc2)c(=O)n1Cc1ccccc1`, for which the Ki in assay [1] is 77 nM; in assay [3], 25800 nM. In [4], this compound registered a Displacement of 20%.

Take `CCCn1c(=O)c2c(nc3cc(-c4ccccc4)ccn32)n(Cc2ccccc2)c1=O`: the values for the Displacement in [4] and in assay [5] were 25% and 8%, respectively.

Regarding `CCCn1c(=O)c2c(nc3cc(OC)ccn32)n(Cc2ccccc2)c1=O`, the Ki came out at 10 nM in [1] and 179 nM in assay [2]. Moreover, the Displacement in assay [5] was 44%.

Consider `O=c1[nH]c(=O)n(Cc2ccccc2)c2nc3ccccn3c12`, for which affinity in [1] was put at a Ki of 370 nM. Moreover, the Displacement is 47% in [4] and 32% in [5].

As to `CCCn1c(=O)c2c(nc3ccccn32)n(C)c1=O`, the Ki in assay [1] is 3020 nM; in [2], 2100 nM. In addition, in [6], the Displacement was determined as 49%.

With `C#CCn1c(=O)c2c(nc3ccccn32)n(Cc2ccccc2)c1=O`, the Ki is 14 nM in assay [1], 124 nM in [2] and 96 nM in [3].

For `CCn1c(=O)c2c(nc3ccccn32)n(Cc2ccccc2)c1=O`, the Ki in assay [1] came out at 36 nM; in assay [2] it was 325 nM; in assay [3], 584 nM.

Consider `COc1ccn2c(c1)nc1c2c(=O)[nH]c(=O)n1Cc1ccccc1`, for which the affinity in assay [1], expressed as Ki, was 210 nM. For the same compound, the Displacement in assay [4] turned out to be 49%; in [5], 10%.

Take `CCCn1c(=O)c2c(nc3ccccn32)n(Cc2ccc(OC)cc2)c1=O`: the Ki was 8.3 nM in assay [1] and 83 nM in assay [2]. Also, the Displacement in assay [5] worked out at 40%.

In turn, `COC(=O)/C=C/Cn1c(=O)c2c(nc3ccccn32)n(Cc2ccccc2)c1=O` displayed a Ki in [1] of 1130 nM. The values for the Displacement in [7] and in assay [6] were 1% and 12%, respectively.

With `O=c1c2c(nc3ccccn32)n(Cc2ccccc2)c(=O)n1CC1CCCCC1`, in [1], the Ki was determined as 114 nM. Also, the results for the Displacement in assay [5] and in assay [8] were 22% and 21%, respectively.

Compound `CCCn1c(=O)c2c(nc3ccccn32)n(Cc2ccccc2)c1=O` yielded a Ki in [3] of 119 nM.

For the compound `O=c1c2c(nc3ccccn32)n(Cc2ccccc2)c(=O)n1CC1CC1`, the Ki came out at 4.2 nM in [1] and 242 nM in assay [3]. In [4], this compound returned a Displacement of 40.9%.

As for `O=c1[nH]c(=O)n(Cc2ccccc2)c2nc3cc(-c4ccccc4)ccn3c12`, the Ki in assay [1] was 200 nM. The Displacement in [4] is 11%; in [5] it was 0%.

`COc1ccc(Cn2c(=O)c3c(nc4ccccn43)n(Cc3ccccc3)c2=O)cc1`: the Ki in [1] was found to be 213 nM. Besides, the Displacement in assay [4] is 25%; in assay [5] it was 16%.

For the compound `NCCCn1c(=O)c2c(nc3ccccn32)n(Cc2ccccc2)c1=O`, the figures for the Displacement in [9], in assay [4] and in assay [5] were 6%, 7% and 11%, respectively.

On to `C=CCn1c(=O)c2c(nc3ccccn32)n(Cc2ccccc2)c1=O`, for which the Ki came out at 5 nM in assay [1], 42 nM in [2] and 161 nM in [3].

For the compound `CC(C)Cn1c(=O)c2c(nc3ccccn32)n(Cc2ccccc2)c1=O`, the Ki came to 6.3 nM in [1] and 28 nM in assay [2]. Besides, the Displacement in [5] stood at 40%.
